Key:
[1] = target: T1, Alkaline phosphatase, tissue-nonspecific isozyme (Bos taurus, UniProt P09487); test: Inhibition of bovine kidney non-specific alkaline phosphatase using CDP-star chemiluminescent substrate assessed as change in luminescence by spectrophotometric method
T1 sequence (P09487 whole entry): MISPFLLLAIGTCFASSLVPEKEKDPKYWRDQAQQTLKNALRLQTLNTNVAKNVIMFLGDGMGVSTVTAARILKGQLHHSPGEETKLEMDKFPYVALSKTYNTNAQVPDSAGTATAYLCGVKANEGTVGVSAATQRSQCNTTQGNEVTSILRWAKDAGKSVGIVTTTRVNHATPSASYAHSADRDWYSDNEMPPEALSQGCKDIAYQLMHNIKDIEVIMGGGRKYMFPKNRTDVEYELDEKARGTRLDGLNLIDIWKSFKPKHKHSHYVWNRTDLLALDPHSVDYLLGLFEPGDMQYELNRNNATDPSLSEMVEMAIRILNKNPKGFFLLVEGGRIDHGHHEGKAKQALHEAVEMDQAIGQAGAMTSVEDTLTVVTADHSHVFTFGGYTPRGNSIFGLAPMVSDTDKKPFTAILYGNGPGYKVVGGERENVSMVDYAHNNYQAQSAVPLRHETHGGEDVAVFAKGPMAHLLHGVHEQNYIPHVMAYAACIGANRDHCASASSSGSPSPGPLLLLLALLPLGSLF

[2] = target: Intestinal-type alkaline phosphatase (Bos taurus, UniProt P19111); test: Inhibition of calf intestinal alkaline phosphatase using CDP-star chemiluminescent substrate assessed as change in luminescence by spectrophotometric method
Carbonic anhydrase 2 = Carbonic anhydrase 2 (Bos taurus, UniProt P00921); test: Inhibition of bovine carbonic anhydrase 2 assessed as hydrolysis of p-nitrophenyl acetate after 30 mins by spectrophotometric method
[3] = target: Carbonic anhydrase 2 (Bos taurus) (UniProt P00921); test: Inhibition of bovine carbonic anhydrase 2 assessed as hydrolysis of p-nitrophenyl acetate at 0.5 mM after 30 mins by spectrophotometric method
Method in brief: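 Bovine CA (50 U/well) in 50 mM Tris-sulfate pH 7.6 with 0.1 mM ZnCl2; compound at 0.5 mM in 1% DMSO; pre-incubated 10 min at 25 °C, pre-read at 348 nm; p-nitrophenyl acetate added to 0.6 mM final; 30 min at 25 °C, read at 348 nm.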

[4] = target: T2, Alkaline phosphatase, tissue-nonspecific isozyme (Bos taurus) (UniProt P09487); test: Inhibition of bovine kidney non-specific alkaline phosphatase using CDP-star chemiluminescent substrate assessed as change in luminescence at 0.2 mM by spectrophotometric method
T2 sequence (whole entry): T1 sequence (P09487 whole entry)
Method in brief: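 Buffer: 8 M DEA pH 9.8, 2.5 mM MgCl2, 0.05 mM ZnCl2. Compound 0.2 mM, final DMSO 1% (v/v), with TNAP (1:800 dilution, 0.8 units/mL); pre-incubated 3–5 min at 37 °C, luminescence pre-read; CDP-star added to 110 µM final; 15 min at 37 °C, after-read. Percent inhibition vs uninhibited control; levamisole 2 mM per well as positive control.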

Sequence of Carbonic anhydrase 2 (Bos taurus) (P00921 2-260 limits assumed): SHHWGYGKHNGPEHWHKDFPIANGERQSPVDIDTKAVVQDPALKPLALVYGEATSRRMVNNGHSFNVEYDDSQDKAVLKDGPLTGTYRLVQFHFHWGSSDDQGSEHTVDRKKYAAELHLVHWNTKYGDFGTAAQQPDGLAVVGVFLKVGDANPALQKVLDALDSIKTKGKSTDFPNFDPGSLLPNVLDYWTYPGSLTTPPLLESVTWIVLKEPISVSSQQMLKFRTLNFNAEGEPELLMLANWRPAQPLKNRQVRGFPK
Sequence of Carbonic anhydrase 2 (P00921 whole entry): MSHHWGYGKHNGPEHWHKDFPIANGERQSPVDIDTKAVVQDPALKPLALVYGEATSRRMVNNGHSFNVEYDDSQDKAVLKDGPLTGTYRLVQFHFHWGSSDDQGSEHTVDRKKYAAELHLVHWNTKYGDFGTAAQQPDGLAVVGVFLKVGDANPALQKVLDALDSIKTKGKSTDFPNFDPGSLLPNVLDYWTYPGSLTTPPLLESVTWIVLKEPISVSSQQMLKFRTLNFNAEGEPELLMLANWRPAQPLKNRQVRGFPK
Sequence of Intestinal-type alkaline phosphatase (P19111 whole entry): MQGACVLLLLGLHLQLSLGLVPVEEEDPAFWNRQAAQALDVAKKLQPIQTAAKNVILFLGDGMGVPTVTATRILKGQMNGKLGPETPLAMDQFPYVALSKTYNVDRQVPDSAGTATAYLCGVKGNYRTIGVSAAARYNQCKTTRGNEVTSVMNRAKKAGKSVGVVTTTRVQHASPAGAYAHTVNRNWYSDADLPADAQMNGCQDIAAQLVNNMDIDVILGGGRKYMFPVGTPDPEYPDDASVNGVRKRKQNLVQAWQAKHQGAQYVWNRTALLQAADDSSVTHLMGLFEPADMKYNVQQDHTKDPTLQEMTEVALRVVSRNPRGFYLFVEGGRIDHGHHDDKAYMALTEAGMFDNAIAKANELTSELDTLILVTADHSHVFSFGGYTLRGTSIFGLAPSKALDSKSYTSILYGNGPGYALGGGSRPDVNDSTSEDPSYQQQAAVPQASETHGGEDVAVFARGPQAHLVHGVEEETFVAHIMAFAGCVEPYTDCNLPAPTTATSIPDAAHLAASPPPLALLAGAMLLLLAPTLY

| SMILES | IC50 [1] [µM] | Ki [1] [µM] | IC50 [2] [µM] | IC50 (Carbonic anhydrase 2; read-out: IC50) [µM] | IC50 (Carbonic anhydrase 2) | inhibition [3] [%] | inhibition [4] [%] |
| --- | --- | --- | --- | --- | --- | --- | --- |
| NS(=O)(=O)c1ccc(NS(=O)(=O)c2ccc(F)cc2)cc1 | 3.26 | 1.39 | 1.13 | 0.1 |  |  |  |
| Cc1ccc(S(=O)(=O)Nc2cccc(S(N)(=O)=O)c2)cc1 | 2.24 | 0.95 | 8.27 | 0.152 |  |  |  |
| CCOc1ccc(NS(=O)(=O)c2ccc(C)cc2)cc1 | 0.31 | 0.128 | 30.1 |  | Not Active |  |  |
| NS(=O)(=O)c1cccc(NS(=O)(=O)c2ccc(F)cc2)c1 | 0.15 | 0.06 | 1.27 | 0.1 |  |  |  |
| Cc1ccc(S(=O)(=O)NCc2ccc(S(N)(=O)=O)cc2)cc1 | 0.115 | 0.05 | 0.14 | 0.134 |  |  |  |
| Cc1ccc(S(=O)(=O)Nc2ccccc2)cc1 | 0.18 | 0.07 | 9.15 |  |  |  |  |
| Cc1ccc(S(=O)(=O)NCCc2ccc(S(N)(=O)=O)cc2)cc1 | 41.2 | 17.6 | 2.96 | 0.241 |  |  |  |
| NS(=O)(=O)c1ccc(NC(=O)c2ccc(F)cc2)cc1 | 58.6 | 25.1 | 5.91 |  |  | 47.3 |  |
| c1ccc([C@H]2CN3CCSC3=N2)cc1 [LEVAMISOLE] |  | 1.81 |  |  |  |  |  |
| NS(=O)(=O)c1ccc(CCNC(=O)c2ccccc2)cc1 | 10.3 | 3.96 | 0.429 | 0.544 |  |  |  |
| NS(=O)(=O)c1ccc(CCNS(=O)(=O)c2ccc(F)cc2)cc1 |  |  | 11.7 | 0.035 |  |  | 44.1 |
| NS(=O)(=O)c1ccc(NC(=O)c2ccccc2)cc1 | 70.1 | 16.6 | 3.05 |  |  | 48.4 |  |
| Cc1ccc(S(=O)(=O)Nc2ccc(S(N)(=O)=O)cc2)cc1 | 222 | 91.9 | 14.5 | 0.057 |  |  |  |
| NS(=O)(=O)c1ccc(CNC(=O)c2ccccc2)cc1 | 2.87 | 0.918 | 4.45 | 0.691 |  |  |  |
| NS(=O)(=O)c1cccc(NC(=O)c2ccc(F)cc2)c1 | 55.6 | 16.2 | 9.75 |  |  | 36.4 |  |
| NS(=O)(=O)c1ccc(CCNC(=O)c2ccc(F)cc2)cc1 | 22.5 | 4.51 | 6.73 | 0.656 |  |  |  |
| NS(=O)(=O)c1ccc(CNS(=O)(=O)c2ccc(F)cc2)cc1 | 2.94 | 1.25 | 1.35 | 0.215 |  |  |  |
| NS(=O)(=O)c1ccc(CNC(=O)c2ccc(F)cc2)cc1 | 0.613 | 0.299 | 1.18 | 0.821 |  |  |  |
| CCOc1ccc(NS(=O)(=O)c2ccc(F)cc2)cc1 |  |  | 0.72 |  | Not Active |  | 39.5 |

Reference: ChEMBL document CHEMBL3399968, “Diarylsulfonamides and their bioisosteres as dual inhibitors of alkaline phosphatase and carbonic anhydrase: Structure activity relationship and molecular modelling studies” (Bioorg Med Chem, 2015)
